Compound activity as filed in PubChem BioAssay.
A selection: hits, their analogues and other compounds. The true share with any hit is near 2.1%.
MT stabilizer: stabilizes microtubules in HeLa cells | % tubulin-high responders, % at 10 µM | 200,000 tested, 0.83% active | HeLa tubulin immunostaining HCS, 24 h; share of cells brighter than vehicle mean+2SD;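 active = plate Z-score above 3 for both tubulin-high and condensed-nucleus cell shares, with cell loss under 80%, at 10 µM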;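 note: anti alpha tubulin signal scored within the nucleus-defined area of each cell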
bCat nuc transl: modulators of beta-catenin nuclear translocation | HeLa beta-catenin nuclear translocation, immunofluorescence imaging | nuclear translocation activity, % at 5 µM | 190,000 tested, 0.3% active | AID 1665;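 active = nuclear translocation activity above 50% at 5 µM, with a well cell count of 50 or more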;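 note: per-cell ratio of nuclear to cytoplasmic median beta-catenin stain intensity; plate controls were DMSO negative control for no effect and GSK-3 inhibitor IX positive control for full effect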
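System: Human HeLa cells, endogenous beta-catenin | Compound dosing: 5 µM primary, 0.02–20 µM confirmation | Timing: 24 h compound exposure at 37°C, 5% CO2 | Measured by: Fluorescence imaging of beta-catenin antibody stain plus DAPI | Read-out basis: % activation of per-cell nuclear versus cytoplasmic median beta-catenin signal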
KLF5 inh: suppresses KLF5 promoter-driven expression. DLD-1 KLF5 promoter-luciferase reporter, luminescence. inhibition, % at 5 µM. 290,000 tested, 0.23% active. AID 1700;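 active = inhibition above a per-plate limit of that plate's mean compound inhibition plus 3 SD, cut at about 60% in these data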;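 note: 0% = DMSO wells and 100% = LY294002 at 200 µM; higher means less KLF5 promoter-driven luciferase light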
Ba/F3 V617F tox: lowers viability of Ba/F3 cells expressing EpoR and JAK2V617F. ATP luminescence. inhibition, % at 5.6 µM. 220,000 tested, 1.1% active. AID 1446;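 active = inhibition above the campaign mean plus 3 SD over all tested compounds, cut at about 24% in these data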;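 note: cytokine-independent growth of Ba/F3 cells driven by EpoR plus mutant JAK2; 0% = DMSO-treated cells and 100% = JAK inhibitor I control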
BaF3 parental: parental Ba/F3 viability inhibition as JAK2V617F counter-screen. CellTiter-Glo ATP luminescence. inhibition, % at 5.6 µM. 220,000 tested, 1.1% active;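 active = inhibition above a per-campaign cutoff, the mean inhibition of all tested compounds plus 3 SD, cut at about 27% in these data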;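 note: 0% = DMSO wells and 100% = JAK Inhibitor I control wells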
IEC-6 cytotox: kills IEC-6 intestinal cells in KLF5 counter-screen. IEC-6 cytotoxicity, luminescence viability. inhibition, % at 5 µM. 290,000 tested, 0.78% active. AID 1825; in the data active = inhibition above about 22%;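 note: 0% = plate median of test compound wells and 100% = cytotoxic reference compound wells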
Numbers without * were called inactive; x = not tested or not shown.

SMILES	MT stabilizer	bCat nuc transl	KLF5 inh	Ba/F3 V617F tox	BaF3 parental	IEC-6 cytotox
O=C(Nc1c2c(nn1-c1ccc(F)cc1)CS(=O)(=O)C2)c1ccc(Br)o1	x	x	-1.9	x	x	0.2
OCCC1CN(Cc2ccccc2-c2ccco2)CCN1Cc1ccccc1 (centres undefined)	2.7	2.1	-19.7	-3.0	3.7	-2.6
O=C(c1cnn2c(C(F)F)cc(-c3ccccc3)nc12)N1CCCCC1c1cccnc1 (centres undefined)	x	0.6	10.5	2.7	1.3	1.2
Cc1sc(NC(=O)c2ccc(=O)n(C)n2)nc1-c1ccccc1	3.4	0.9	-57.0	43.9*	44.7*	-11.5
COc1cccc(C2=CC(c3cc(OC)ccc3OC)n3nnnc3N2)c1 (centres undefined)	26.5*	-1.5	-11.9	-1.0	1.1	0.2
S=C(Nc1ccc(Cl)cc1)N(CCCN1CCOCC1)Cc1ccco1	3.7	0.9	-12.8	36.9*	31.8*	-4.9
CC(C)CCN1CCN(Cc2cnc(N3CCCC3)s2)CC1CCO (centres undefined)	2.1	-0.4	-3.9	3.5	4.1	8.3
O=C(Nc1ncc(Cc2ccc(SC(F)F)cc2)s1)c1ccccc1	33.6*	1.8	2.8	-1.8	3.4	0.8
N=C1/C(=C/c2cccn2CCOc2ccccc2)C(=O)N=C2SC=C(c3ccccc3)N12	30.4*	35.7	-8.6	-2.6	1.9	6.2
COC(=O)Nc1nc(C)c(C(=O)c2ccccc2)s1	7.7	55.9*	-12.0	4.0	7.5	3.9
O=C(COc1ccc(Br)cc1)NC1CC1	x	x	-26.5	x	x	-3.5
CCCCOc1ccc(-c2nnn(CC(=O)NCc3ccco3)n2)cc1	39.3*	23.9	4.1	5.9	-1.1	-2.8
COc1ccc(NC(=O)NNC(=O)COc2ccc3cc(Br)ccc3c2)c(OC)c1	x	x	1.0	x	x	2.5
O=C(CCc1ccc(S(=O)(=O)NC2CCCCC2)cc1)N(Cc1ccccc1)Cc1ccccc1	1.6	-0.4	-30.6	1.5	5.5	-7.9
Cc1ccc(C(=O)COc2ccccc2C(=O)Nc2ccccc2)cc1	3.4	1.1	-26.2	8.0	5.5	1.9
O=C(NNC(=O)c1cc(C(F)(F)F)cc(C(F)(F)F)c1)c1ccc(Cl)cc1	x	-5.8	-16.2	-3.7	62.4*	-0.7
O=C1CC(c2cccc([N+](=O)[O-])c2)c2c(ccc3ccccc23)N1 (centres undefined)	50.0*	-0.6	11.2	7.6	7.8	15.8
COc1ccc(OC)c2c1cc(C(=O)N[C@@H](Cc1ccccc1)C(=O)O)n2C	x	x	-1.4	x	x	-2.7
Cc1ccccc1CC1(CO)CCCN(Cc2c(C)nn(C)c2Cl)C1 (centres undefined)	2.8	-0.1	-11.3	0.3	79.8*	9.8
O=c1cc(CCl)[nH]c2nc3ccccc3n12	x	-1.3	-6.6	-0.7	-3.3	-3.6
COc1ccc(-c2nnc(NC(=O)c3ccc(S(=O)(=O)N4COCC4(C)C)cc3)o2)cc1	3.8	-1.5	25.7	21.2	46.1*	9.5
Cc1ccc2c(ccc(=S)n2C)c1	2.8	0.4	-12.8	-0.9	1.5	-0.5
Fc1ccc(Br)cc1C1C=C(c2ccc(Br)s2)Nc2ncnn21 (centres undefined)	6.0	50.3*	-6.2	1.1	2.7	0.4
CCOc1cc(/C=C(/C#N)C(=O)Nc2ccc(O)cc2)cc(Br)c1O	18.4	62.1*	-9.7	2.8	0.2	2.4
C=C1/C(=C\C=C2/CCC[C@]3(C)[C@@H]([C@H](C)CCCC(C)(C)O)CC[C@@H]23)C[C@@H](O)C[C@@H]1O	x	-1.8	-34.8	44.9*	2.8	1.7
SMILES	MT stabilizer	bCat nuc transl	KLF5 inh	Ba/F3 V617F tox	BaF3 parental	IEC-6 cytotox
CSc1cccc(-n2cc(-c3ccc4c(c3)OCO4)[nH]c2=O)c1	18.7*	161.8*	-42.3	2.5	28.6*	9.7
CCCn1cnc2sc(CC)cc2c1=O	4.1	x	-57.1	-0.6	4.3	-1.9
O=C(/C=C\c1ccco1)Nc1nc(-c2ccc3ccccc3c2)cs1	4.5	-1.1	-8.8	-1.0	3.2	-1.2
COCCCNC(=S)N/N=C/c1ccc(O)cc1O	x	-1.7	-12.5	-3.7	0.3	-3.0
COc1ccc(-c2noc(-c3ccoc3C)n2)cc1	10.5*	2.4	-41.7	2.2	2.0	-0.2
N/C(=N\OC(=O)CCCOc1ccccc1)c1ccccc1	1.8	2.1	-4.8	-2.1	0.3	-0.3
COc1cccc(C2CC(=O)Nc3cc4c(cc32)CCC4)c1 (centres undefined)	16.6*	2.4	42.8	37.9*	45.0*	46.5*
CC(=O)NCCNC(=O)C1CCCCN1S(=O)(=O)c1ccccc1 (centres undefined)	2.9	-2.4	-3.3	-6.0	-3.7	-2.8
CCOC(=O)CNC(=O)CNC(=O)c1ccc(OCC(C)C)cc1	4.1	-7.5	-26.4	-0.8	2.2	-0.4
O=C(Nc1ccc2c(c1)OCO2)Nc1ccc2c(c1)OCO2	4.0	-0.2	-81.3	1.0	4.8	-3.4
COc1ccc(S(=O)(=O)CCc2nnc(NC(=O)c3ccc(F)cc3)s2)cc1	x	x	-5.9	x	x	-1.5
COc1ccc(CN(C(=O)c2ccco2)c2ccc(C)c(C)c2)cc1	16.1*	19.1	-4.0	0.5	6.5	18.1
CC(=O)Cc1nsc(NC(=O)c2ccc(COc3ccccc3C)o2)n1	x	x	-11.9	x	x	5.1
CN(C)c1ccc(/C=N/N2CCN(c3ccccn3)CC2)cc1	x	-0.1	-42.2	34.7*	56.5*	2.1
COc1ccc(-c2coc3cc4oc(=O)cc(-c5ccccc5)c4cc23)cc1F	17.0*	148.5*	-10.4	1.1	5.4	6.8
CCCC(=O)NC(c1ccc(OC)c(OC)c1)c1cc(Cl)c2cccnc2c1O (centres undefined)	2.3	0.2	-2.6	-4.8	1.9	-0.6
CCOC(=O)c1sc(NC(=O)CCN2CCN(C)CC2)c(C(=O)OCC)c1C	2.3	0.5	-6.0	-0.5	7.0	-0.3
Nc1nnc(SCCCOc2ccc(F)cc2)s1	x	x	-7.8	x	x	0.9
COc1ccc(C(=O)COC(=O)c2ccc(N(C)C)cc2)cc1	5.4	-4.9	-9.6	-0.8	-0.1	0.4
COc1ccc(Cc2nnc(NC(=O)c3ccccc3C)s2)cc1	x	x	-8.3	x	x	1.6
O=C(NNC(=O)C1CCN(c2ncccn2)CC1)c1ccc(Cl)cc1	1.7	-2.3	2.8	5.1	89.8*	5.7
Oc1ccc(/C=N/Nc2ccnc3cc(Cl)ccc23)cc1O	x	0.8	-26.4	85.1*	51.5*	12.8
O=C(NC1CCCC1)c1noc2c1CCCCC2	1.3	-2.2	-113.5	-2.6	-0.2	-4.7
Cc1ccc(OCCC(=O)OCC(=O)Nc2cc(S(=O)(=O)N(C)C)ccc2C)cc1	1.8	-1.8	-6.2	-0.3	4.5	-2.0
Cc1ccc(C[n+]2cc(-c3ccc(Cl)cc3)n3c2CCC3)cc1	x	0.9	23.5	76.3*	71.9*	4.3
CCCC1=[N+](CC)CCn2c(C)ccc21	1.1	-2.7	-54.5	61.2*	63.8*	-3.7
